Test results published in ChEMBL document CHEMBL4513216, “Probing the Open Global Health Chemical Diversity Library for Multistage-Active Starting Points for Next-Generation Antimalarials” (ACS Infect Dis, 2020).

Experiment: Toxicity liver stage against HepG2, at 10uM
Format: cell-based
Set-up: test concentration 10 uM, cell line HepG2-A16-CD81EGFP
Settings: human, HepG2-A16-CD81EGFP cells; read-out: INHIBITION
Method in brief: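 Uninfected HepG2-A16-CD81EGFP cells, 3 × 10^3 per well, 1536-well, plated on prespotted compound at 10 μM final, parasite-free screening media added to match infected plates; puromycin 10 μM positive, DMSO 0.5% negative; run in parallel with 48 h PbLuc assay at 37 °C, 5% CO2; viability by CellTiter-Glo luminescence, normalized to controls.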

| Structure (SMILES) | cytotoxicity at 10 µM [%] |
| --- | --- |
| COc1ccc(NC(=O)c2nc3ccccc3n(C)c2=O)cc1OC | -7.36 |
| CN(C)S(=O)(=O)NCC(Cc1cccc(F)c1)N1CCNC1=O (stereo not given) | -3.55 |
| CC(C)(C)OC(=O)N1CCN(C(=O)c2cnn3c2OCCC3)CC1 | -2 |
| CCC(=O)N1CCN(c2cc(N(C)C)cnn2)CC1 | 2 |
| COc1ccc(CN2C[C@@H]3CN(S(=O)(=O)C4CC4)C[C@@H]3C2=O)cc1 | -4.01 |
| COCCN1C(=O)CCC12CCCN(C(=O)CC1CC1)CC2 (stereo not given) | 0.346 |
| COCCN1C(=O)C2(CCC(C(=O)Nc3cccc(C)c3)CC2)N=C1C (stereo not given) | 9.76 |
| O=C(NC1CC1)c1nc2c(s1)CCCN2c1ccccc1 | -157 |
| O=S(=O)(C1CC1)N1CCOC2(CCCN(c3ccccc3)C2)C1 (stereo not given) | -4.54 |
| Cc1cnc(N2C[C@@H]3CCN(CC4CC4)C(=O)[C@H]3C2)nc1 | 3.47 |
| O=S(=O)(C1CC1)N1CCC2(CCCN(c3ncc(F)cn3)C2)C1 (stereo not given) | 11.5 |
| CC(=O)N1CCC2(CC1)c1ncc(-c3ccccc3)n1CCN2C(C)=O | 10.5 |
| COc1ccc(N2CCCC3(C2)CN(c2ncccn2)CCO3)cc1 (stereo not given) | 15.3 |
| Cc1noc([C@@]23CCO[C@@H]2CCN(C(=O)c2ccsc2)C3)n1 | 9.1 |
| COc1nn(C)c2c1CCCN(C(=O)c1ccsc1)C2 | -0.414 |
| C[C@@H]1C[C@@H]2CCN(C(=O)c3ccncn3)C[C@H]2O1 | -1.55 |
| CCCNS(=O)(=O)c1cnccc1N1CCN(C(C)C)CC1 | -1.32 |
| CC(=O)c1c(C)nn(S(=O)(=O)c2ccc(C)cc2)c1C | -1.61 |
| O=C(Cn1nc(-c2cccs2)ccc1=O)N1CCCCCC1 | -2.7 |
| COC(=O)c1ccn(COc2ccccc2Cl)n1 | 8.99 |
| CCN1CCN(C(=O)c2cc(-c3cccs3)cs2)CC1 | 2.93 |
| CC(=O)N1CCC(c2nccnc2C)CC1 | -2.82 |

| Structure (SMILES) | cytotoxicity at 10 µM [%] |
| --- | --- |
| CN1CCN(C(=O)CCn2c(C(F)(F)F)cc3cccnc32)CC1 | -31.9 |
| O=C(Cc1cccs1)N1CCOC(c2cccc(O)c2)C1 (stereo not given) | 0.631 |
| O=C(COCC1CC1)Nc1cc(S(=O)(=O)NC2CC2)ccc1F | -7.63 |
| CCOC1CCN(C(=O)c2ccc(-c3cccc(C)c3)[nH]c2=O)CC1 | 3.08 |
| CCc1nc(CC)n(CC(=O)N(C)Cc2ccc(F)cc2)n1 | 5.25 |
| CC(C)C(C)NC(=O)Nc1cccc(OCC#N)c1 (stereo not given) | -1.13 |
| COc1cc(C)ccc1OCC(=O)NS(=O)(=O)c1cccnc1 | 4.03 |
| COc1cc(C)ccc1OCCC(=O)N1CCCC(n2cncn2)C1 (stereo not given) | -2.69 |
| CCc1nc2n(n1)CC(NCc1ccccc1OCC(=O)NC)CC2 (stereo not given) | 4.57 |
| Cc1c(CS(C)(=O)=O)cccc1NC(=O)CC1CCCC1 | -6.72 |
| COCCN1CCC(CNC(=O)c2c[nH]c(=O)c(Cl)c2)CC1 | 9.05 |
| COc1ccccc1CC1CCN(C(=O)CCN2CCOC2=O)CC1 | 3.76 |
| COc1cc(C(C)=O)ccc1OCC(=O)N(Cc1ccsc1)C1CC1 | 1.88 |
| CN(C)CCSc1ccc(NC(=O)c2nccn3ccnc23)cc1 | -6.25 |
| CC(C)NC(=O)CCNC(=O)Nc1cnn(-c2ccccc2F)c1 | 1.21 |
| COCCN(Cc1ccc(F)cc1Cl)C(=O)c1c(C)noc1C | -1.82 |
| CN(Cc1nccn1CC(F)(F)F)C(=O)c1cccc(N(C)C)c1 | 3.92 |
| CC(C)N(C)CC(=O)NCC(Cc1ccc(F)cc1)C(N)=O (stereo not given) | 13.6 |
| Cc1cc(NC(=O)C2CCCN(C(=O)NCC(C)C)C2)ccn1 (stereo not given) | -10.5 |
| Cc1ccc(NS(C)(=O)=O)c(C(=O)NCCC(=O)NC(C)C)c1 | -0.141 |
| Cc1cc(NC(=O)CN2CCCC(Cn3cncn3)C2)no1 (stereo not given) | -0.749 |
| Cc1nc(C2(NCc3ccc(C#N)cc3F)CCCC2)no1 | 2.78 |

| Structure (SMILES) | cytotoxicity at 10 µM [%] |
| --- | --- |
| CC(C)c1nc2c(n1C)CCN(CCc1ccccn1)C2 | -2.01 |
| CC(C)(C)CC(=O)NS(=O)(=O)c1ccc(F)cc1C(F)(F)F | -4.3 |
| Cc1cnn(CCC(=O)Nc2ccc(F)cc2OCC2CC2)c1 | -4.11 |
| O=C(c1ncoc1-c1ccco1)N(Cc1ccco1)CC1CCCO1 (stereo not given) | -2.05 |
| CC(=O)NCCSCCOc1cccc(Br)c1 | 10.1 |
| Cc1cccc(N(CCC(N)=O)CC(=O)NC2CCCC2)c1 | -20 |
| O=C(Nc1ccccc1)c1ccc(NCc2ccncc2)nn1 | -3.17 |
| O=C(NCCOCC1CC1)Nc1ccc(F)cc1 | 9.28 |
| CN(CC(=O)NC(C)(C#N)C1CC1)Cc1nnc(C2CC2)n1C (stereo not given) | 7.32 |
| CN(C)c1ccc(NC(=O)N2CCCCCC2c2ccncc2)cn1 (stereo not given) | 0.462 |
| Cn1ncc2c1C(COCC1CC1)CN(S(=O)(=O)C1CC1)C2 (stereo not given) | -74.3 |
| CN(C)CCO[C@H]1CN(C(=O)c2cscn2)[C@@H]2COC[C@H]12 | 1.43 |
| CN(C)C1(CNc2nccc(C3CCCC3)n2)CCOCC1 | -1.3 |
| Cc1cc(N(C)CCN(C)C2CCCC2)n2nc(C)cc2n1 | -6.09 |
| Cn1cnnc1CN1CCC2(CCCN(C3CCCC3)C2=O)C1 (stereo not given) | -133 |
| COc1ccc(N2CCN(C(=O)Cn3nccc3C)CC2(C)C)cc1 | 6.68 |
| O=C1CCC2(CCNCC2)CN1CCCNc1cccnc1 | -6.46 |
| CC(C)c1nc(CN(C)C(=O)C(O)c2ccc(Cl)cc2)cs1 (stereo not given) | -150 |
| CC1(C)CNC(=O)c2nc(C3CCCN(C(=O)C4CC4)C3)[nH]c2C1 (stereo not given) | 3.74 |
| Cc1ncsc1CN1CCC2(CC1)CC(=O)N(Cc1ccc(Cl)cc1)C2 | 6.83 |
| COCc1nc(N2CC[C@H](N(C)C)C2)c2cnn(C)c2n1 | -6.67 |
| O=C(CSc1ccncc1)NC1CC(=O)N(CCc2ccccc2)C1 (stereo not given) | 0.318 |

| Structure (SMILES) | cytotoxicity at 10 µM [%] |
| --- | --- |
| CCCc1nnc(N2CCN(c3ccccc3Cl)CC2)o1 | 0.426 |
| O=C(c1cc(COc2ccc3c(c2)OCO3)[nH]n1)N1CCCO1 | -1.59 |
| CCCN1CCCC2(CCN(Cc3noc(C4CCCC4)n3)C2)C1=O (stereo not given) | 0.603 |
| CC1CCN(S(=O)(=O)N2CCCC(c3cccc(C(=O)O)c3)C2)CC1 (stereo not given) | -13.3 |
| CN(C)CCNC(=O)c1cc2n(n1)CCN(C(=O)CC(C)(C)C)C2 | -1.85 |
| CCOc1ccccc1C(=O)N1CCCC(c2nccn2CCOC)C1 (stereo not given) | 1.1 |
| OC1(CN2CCCC2)COCCN(c2cc(C(F)(F)F)ccn2)C1 (stereo not given) | -5.34 |
| CCOc1ccc(-c2nc(C(=O)NCC3CCOC3)cs2)cc1 (stereo not given) | -4.33 |
| Cc1nn(C)c(C)c1C1COCCN1C(=O)c1ccc(Cl)o1 (stereo not given) | 2.01 |
| CCNC(=O)N(C)C(c1ccccc1)c1ccccn1 (stereo not given) | 1.52 |
| Cc1nc(C(=O)N2CCOC(c3nc(C(C)C)n[nH]3)C2)c[nH]1 (stereo not given) | -1.58 |
| c1ccc(Cc2nnc(CN3CCCC(Cn4cncn4)C3)o2)cc1 (stereo not given) | -4.51 |
| Cc1cc(C)n(C2CCCN(C(=O)Cc3cn4ccsc4n3)C2)n1 (stereo not given) | -6.07 |
| COc1ccccc1CNC(=O)Cn1nc(-c2ccc(F)cc2)oc1=O | -10.8 |
| Cc1cnc(C(=O)NC(CN2CCCC2=O)c2ccccc2)cn1 (stereo not given) | -8.8 |
| O=C(Nc1ccncc1)C1=NN(c2ccccc2)C(=O)CN1 | 2.76 |
| Cc1csc(N2CCN(C(=O)CCn3cccn3)CC2)n1 | -9.41 |
| Cc1nn(C)c(N2CCOCC2)c1CN[C@@H]1c2ccccc2C[C@@H]1O | -12.2 |
| CCc1n[nH]c(C2CN(C(=O)c3cc(C(N)=O)cs3)CCO2)n1 (stereo not given) | -17.5 |
| CC(=O)NC1CCCN(C(=O)Nc2cccnc2-n2cccn2)C1 (stereo not given) | -15.3 |
| CCn1ccnc1CN1CCCN(C(=O)COC2CCCCC2)CC1 | -11.7 |
| CC(=O)Nc1nc(C(=O)NCc2ccc(OC(C)C)nc2)cs1 | -2.45 |

| Structure (SMILES) | cytotoxicity at 10 µM [%] |
| --- | --- |
| COc1ccc(C)cc1C(=O)N1CCCC(n2cncn2)C1 (stereo not given) | -13.3 |
| Cc1cnn(CC2CCCN2C(=O)c2cn(C)c3ccccc23)c1 (stereo not given) | -2.12 |
| CCc1ccsc1C(=O)N1CCCN(Cc2cscn2)CC1 | -4.77 |
| CS(=O)(=O)NC1CCCN(C(=O)c2cccnc2)C1 (stereo not given) | -3.75 |
| Cc1nc(C2CCCN2Cc2nnc(Cc3ccccc3)o2)no1 (stereo not given) | -5 |
| Cc1noc(CCCC(=O)NC(C)c2cccnc2)n1 (stereo not given) | -12.5 |
| O=C(c1ccc(-n2cccn2)nc1)N1CCC(Nc2cccnn2)CC1 | -1.08 |
| O=C1N(Cc2cccc(Cl)c2)CCC12CCCNC2 (stereo not given) | -16.5 |
| Cc1ccc(O[C@@H]2C[C@H]3CN(Cc4nccn4C)CCN3C2)cc1 | 3.39 |
| CC(=O)N1CCCC1c1nnn2cc(NCc3cccnc3)ccc12 (stereo not given) | 17.1 |
| COc1ccc(CN2C[C@H]3CCC[C@@H](CN(C)C4CC4)[C@H]3C2)cn1 | 4.56 |
| c1cncc(COCc2nnc3n2CCN(CC2CC2)C3)c1 | -3.03 |
| O=C([C@H]1C[C@@H]2CCN(C3CCOCC3)C[C@@H]2O1)N1CCOCC1 | -2.56 |
| Cc1oncc1C(=O)N1CCC2(CC1)CC(N1CCOCC1)C2 | -2.69 |
| Fc1cnc(N2CCCC3(CN(Cc4ccccc4)CCO3)C2)nc1 (stereo not given) | 12.4 |
| O=C(NCc1ccco1)[C@H]1C[C@H]2OCC[C@H]2N(C(=O)c2ccncc2)C1 | -5.34 |
| O=C(c1cnccn1)N1CCCC2(CCN(c3ccccn3)C2)C1 (stereo not given) | 5.77 |
| CN1CCN(Cc2cccnc2)C2(CCN(Cc3ccccn3)C2)C1=O (stereo not given) | -3.66 |
| O=C(c1ncccn1)N1C[C@H]2CCC[C@@]2(COCc2ccncc2)C1 | -3.08 |
| COc1cccc(C=CCCN2CCC(C(=O)N3CCCC3)CC2)c1 | 7.09 |
| CC(C)=CCN1C(=O)[C@@H]2CC[C@H]1CN(C(=O)CCc1nnc(Cl)[nH]1)C2 | 2.96 |
| O=C(NCC1(COc2cnccn2)C[C@@H](O)[C@@H](O)C1)C1CCCC1 (stereo not given in full) | -1.81 |
